Assay results taken from ChEMBL document CHEMBL3785019, “Dihydropyrazole derivatives as telomerase inhibitors: Structure-based design, synthesis, SAR and anticancer evaluation in vitro and in vivo” (Eur J Med Chem, 2016).
pIC50: −log10 of the molar value.

Assays:
Bcap37 = test: Cytotoxicity against human Bcap37 cells after 48 hrs by MTT assay; type: functional, cell-based; conditions: for pIC50: Homo sapiens, Bcap37, 48 h, read-out: IC50; for IC50: bcap37
Outline: (§1)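 Tumor cells in log phase in RPMI 1640 + 10% FBS, seeded at 3×10^4 cells mL-1 and incubated 24 h (37 °C, 5% CO2). Test samples added at pre-set concentrations (6 wells each), doxorubicin as reference; 48 h exposure. MTT (2.5 mg·mL-1 in PBS) added for 4 h, formazan dissolved in DMSO, A570 read.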

[1] = biological target: Telomerase reverse transcriptase (Homo sapiens, UniProt O14746); test: Inhibition of telomerase in human MGC-803 cells after 24 hrs by TRAP-PCR-ELISA assay; type: cell-based
Chain of Telomerase reverse transcriptase (O14746 whole entry): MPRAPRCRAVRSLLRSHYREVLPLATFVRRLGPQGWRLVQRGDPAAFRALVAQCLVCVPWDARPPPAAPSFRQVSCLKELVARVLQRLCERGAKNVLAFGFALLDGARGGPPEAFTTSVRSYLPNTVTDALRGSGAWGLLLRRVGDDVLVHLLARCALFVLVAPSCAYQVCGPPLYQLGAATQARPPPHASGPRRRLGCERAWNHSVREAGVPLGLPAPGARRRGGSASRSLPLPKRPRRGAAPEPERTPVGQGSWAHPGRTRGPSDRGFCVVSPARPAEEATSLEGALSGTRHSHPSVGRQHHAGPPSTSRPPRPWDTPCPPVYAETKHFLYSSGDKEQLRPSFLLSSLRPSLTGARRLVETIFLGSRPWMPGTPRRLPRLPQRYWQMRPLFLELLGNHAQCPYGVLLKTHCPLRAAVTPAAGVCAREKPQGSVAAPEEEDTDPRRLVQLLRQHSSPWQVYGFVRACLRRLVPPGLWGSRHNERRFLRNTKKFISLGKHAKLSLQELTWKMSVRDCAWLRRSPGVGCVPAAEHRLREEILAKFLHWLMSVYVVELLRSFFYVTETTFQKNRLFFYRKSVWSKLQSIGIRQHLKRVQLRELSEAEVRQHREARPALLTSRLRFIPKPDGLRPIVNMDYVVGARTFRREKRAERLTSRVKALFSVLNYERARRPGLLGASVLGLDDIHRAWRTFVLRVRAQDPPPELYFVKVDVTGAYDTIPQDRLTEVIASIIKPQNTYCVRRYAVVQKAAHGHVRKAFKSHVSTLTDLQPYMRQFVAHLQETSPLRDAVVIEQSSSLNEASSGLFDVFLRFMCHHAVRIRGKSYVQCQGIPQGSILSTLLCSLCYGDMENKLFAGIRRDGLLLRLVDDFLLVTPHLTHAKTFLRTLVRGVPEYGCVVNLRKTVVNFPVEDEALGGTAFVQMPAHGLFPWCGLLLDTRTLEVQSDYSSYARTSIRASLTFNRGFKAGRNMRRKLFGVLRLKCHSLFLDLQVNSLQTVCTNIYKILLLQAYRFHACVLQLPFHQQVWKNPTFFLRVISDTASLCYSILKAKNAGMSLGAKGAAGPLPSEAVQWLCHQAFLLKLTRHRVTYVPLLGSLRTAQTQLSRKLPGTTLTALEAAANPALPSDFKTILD
Outline: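 Cells lysed in RIPA on ice for 30 min; extract incubated with TRAP mix at 25 °C for 30 min, then 35 PCR cycles. Products hybridized to DIG probe, captured on streptavidin, detected with peroxidase anti-DIG at 490 nm; mean±SD.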

HepG2 = test: Cytotoxicity against human HepG2 cells after 48 hrs by MTT assay; type: functional, cell-based; conditions: for pIC50: Homo sapiens, HepG2, 48 h, read-out: IC50; for IC50: hepg2; outline: as §1
[2] = Cytotoxicity against human MGC803 cells after 48 hrs by MTT assay; type: functional, cell-based, MGC-803; conditions: for pIC50: Homo sapiens, MGC-803, 48 h, read-out: IC50; outline: as §1
[3] = Cytotoxicity against human PC3 cells after 48 hrs by MTT assay; type: functional, cell-based, PC-3; conditions: for pIC50: Homo sapiens, PC-3, 48 h, read-out: IC50; outline: as §1

SMILES	pIC50 (Bcap37)	pIC50 [1]	pIC50 (HepG2)	pIC50 [2]	pIC50 [3]	IC50 (Bcap37)	IC50 (HepG2)	IC50 ([2]; mgc-803)	IC50 ([3]; pc-3)
CCCN(CCC)CC(=O)N1N=C(C)CC1c1cc(Br)ccc1O (stereo unspecified)	4.82	5.00	5.01	4.69	4.72	–	–	–	–
COc1ccccc1C1CC(C)=NN1C(=O)CN1CCC(OC)CC1 (stereo unspecified)	4.73	5.08	4.66	5.02	4.57	–	–	–	–
CC1=NN(C(=O)CN(CC(C)C)CC(C)C)C(c2ccccc2O)C1 (stereo unspecified)	4.39	–	4.31	4.52	4.49	–	–	–	–
Cc1ccc(C(=O)N2N=C(c3cc4ccccc4oc3=O)CC2c2ccccc2)cc1 (stereo unspecified)	4.58	–	4.28	4.50	4.88	–	–	–	–
CC1=NN(C(=O)CCc2ccccc2)C(c2cc(Br)ccc2O)C1 (stereo unspecified)	4.38	–	4.75	4.67	4.79	–	–	–	–
CC1=NN(S(=O)(=O)c2ccc([N+](=O)[O-])cc2)C(c2cc(Br)cc(Br)c2O)C1 (stereo unspecified)	–	–	–	4.40	4.30	Not Active	Not Active	–	–
CCN(CC)C1CCN(CC(=O)N2N=C(c3cc4ccccc4oc3=O)CC2c2ccccc2)CC1 (stereo unspecified)	4.81	–	4.71	4.49	4.58	–	–	–	–
CC1=NN(C(=O)c2ccc(C)cc2)C(c2ccccc2O)C1 (stereo unspecified)	5.00	–	4.95	4.58	4.39	–	–	–	–
CC1=NN(C(=O)CN2CC(C)CC(C)C2)C(c2ccccc2O)C1 (stereo unspecified)	4.68	–	4.28	4.51	4.44	–	–	–	–
O=C(CNC1CCCCC1)N1N=C(c2cc3ccccc3oc2=O)CC1c1ccccc1 (stereo unspecified)	4.42	–	4.46	4.58	4.31	–	–	–	–
CC1=NN(C(=O)CCc2ccccc2)C(c2cc(Br)cc(Br)c2O)C1 (stereo unspecified)	4.57	–	5.04	4.77	4.95	–	–	–	–
CC1=NN(C(=O)c2ccccc2Cl)C(c2ccccc2O)C1 (stereo unspecified)	4.52	–	4.60	4.74	4.37	–	–	–	–
CC1=NN(C(=O)c2ccc([N+](=O)[O-])cc2)C(c2ccccc2O)C1 (stereo unspecified)	4.34	–	4.52	4.30	4.44	–	–	–	–
CN1CCN(CC(=O)N2N=C(c3cc4ccccc4oc3=O)CC2c2ccccc2)CC1 (stereo unspecified)	4.77	–	4.48	4.34	4.59	–	–	–	–
CCC(=O)N1N=C(C)CC1c1cc(Br)ccc1O (stereo unspecified)	4.68	–	–	4.30	4.42	–	Not Active	–	–
CCN(CC)CC(=O)N1N=C(C)CC1c1ccccc1O (stereo unspecified)	4.34	–	4.29	4.40	4.59	–	–	–	–
CC1=NN(C(=O)CN2CCC(Cl)CC2)C(c2ccccc2O)C1 (stereo unspecified)	4.54	–	4.38	4.52	4.46	–	–	–	–
CC1=NN(S(=O)(=O)c2ccc(C)cc2)C(c2cc(Br)ccc2O)C1 (stereo unspecified)	4.43	–	4.68	4.51	4.48	–	–	–	–
CC(C)(C)NCC(=O)N1N=C(c2cc3ccccc3oc2=O)CC1c1ccccc1 (stereo unspecified)	4.44	–	4.50	4.81	4.78	–	–	–	–
CC1=NN(C(=O)CN2CCCC(C)C2)C(c2ccccc2O)C1 (stereo unspecified)	4.45	–	4.75	4.37	4.45	–	–	–	–
CC1CC(C)CN(CC(=O)N2N=C(c3cc4ccccc4oc3=O)CC2c2ccccc2)C1 (stereo unspecified)	–	–	–	–	–	Not Active	Not Active	Not Active	Not Active
CC1=NN(C(=O)CN2CCSCC2)C(c2ccccc2O)C1 (stereo unspecified)	4.69	–	4.34	4.50	4.53	–	–	–	–
CC1=NN(C(=O)/C=C/c2ccccc2)C(c2ccccc2O)C1 (stereo unspecified)	–	–	4.54	4.40	4.38	Not Active	–	–	–
CC1=NN(C(=O)c2ccc(C)cc2)C(c2cc(Br)cc(Br)c2O)C1 (stereo unspecified)	–	–	–	4.25	4.38	Not Active	Not Active	–	–
CC1=NN(C(=O)COc2ccc(Cl)cc2)C(c2cc(Br)ccc2O)C1 (stereo unspecified)	4.43	–	–	4.63	4.31	–	Not Active	–	–
CC1=NN(C(=O)c2ccc(C)cc2)C(c2cc(Br)ccc2O)C1 (stereo unspecified)	4.49	–	4.63	4.68	4.39	–	–	–	–
